Data published in ChEMBL document CHEMBL2057114, “Non-nucleoside inhibitors of the measles virus RNA-dependent RNA polymerase: synthesis, structure-activity relationships, and pharmacokinetics” (J Med Chem, 2012).
≈ marks a conversion by molar mass, not a printed value.

Experiments:
[1] = system: Measles morbillivirus; experiment: Antiviral activity against Measles virus Alaska infected african green monkey Vero cells expressing human SLAM assessed as decrease in virus-induced cytopathic effect; assay type: functional, organism-based
[2] = Solubility of the compound at pH 7.4 by nephelometric analysis; assay type: physicochemical; details: buffer
Procedure, shortened: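 Aqueous solubility was measured by nephelometry in buffer at pH 7.4.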

[3] = system: Vero; experiment: Cytotoxicity against african green monkey Vero cells after 24 hrs by MTT assay; assay type: cell-based; details: chlorocebus sabaeus
[4] = Cmax in Sprague-Dawley rat at 10 mg/kg, po; assay type: ADME, organism-based; set-up: dose 10 mg/kg, route oral; details: in vivo
Procedure, shortened: (§1)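 Oral gavage at 10 and 50 mg/kg to Sprague-Dawley rats, given as a suspension in PEG200/0.5% methylcellulose (10/90), n = 4 per group. Plasma concentration was followed over time, and PK parameters were estimated by non-compartmental analysis.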

[5] = Half life in Sprague-Dawley rat at 50 mg/kg, po; assay type: ADME, organism-based; set-up: dose 50 mg/kg, route oral; details: in vivo; procedure, shortened: as §1
[6] = system: Rattus norvegicus; experiment: Ratio of Cmax for ERDRP-00519 to Cmax for AS-136a in Sprague-Dawley rat at 10 to 50 mg/kg; assay type: ADME, organism-based; set-up: dose 10-50 mg/kg; details: in vivo
[7] = Tmax in Sprague-Dawley rat at 10 mg/kg, po; assay type: ADME, organism-based; set-up: dose 10 mg/kg, route oral; details: in vivo; procedure, shortened: as §1
[8] = AUC (0 to t) in Sprague-Dawley rat at 10 mg/kg, po; assay type: ADME, organism-based; set-up: dose 10 mg/kg, route oral; details: plasma; procedure, shortened: as §1
[9] = Tmax in Sprague-Dawley rat at 50 mg/kg, po; assay type: ADME, organism-based; set-up: dose 50 mg/kg, route oral; details: in vivo; procedure, shortened: as §1
[10] = Cmax in Sprague-Dawley rat at 50 mg/kg, po; assay type: ADME, organism-based; set-up: dose 50 mg/kg, route oral; details: in vivo; procedure, shortened: as §1
[11] = system: Rattus norvegicus; experiment: Oral bioavailability in Sprague-Dawley rat at 10 mg/kg; assay type: ADME, organism-based; details: in vivo
Procedure, shortened: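 Rats were dosed 2 mg/kg i.v. and 10 mg/kg p.o., and oral bioavailability F was derived by comparing the two routes.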

[12] = AUC (0 to infinity) in Sprague-Dawley rat at 10 mg/kg, po; assay type: ADME, organism-based; set-up: time infinity, dose 10 mg/kg, route oral; details: plasma; procedure, shortened: as §1
[13] = system: Caco-2; experiment: Efflux ratio of permeability in human Caco2 cells; assay type: ADME, cell-based
Procedure, shortened: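 Caco-2 bidirectional permeability assay, with efflux ratio calculated from the two transport directions.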

[14] = system: Measles morbillivirus; experiment: Antiviral activity against Measles virus Alaska infected african green monkey Vero cells expressing human SLAM assessed as decrease in viral titer at EC50 of cytopathic inhibition; assay type: functional, organism-based
[15] = Metabolic stability of the compound in human liver S9 fractions assessed as compound remaining after 1 hr; assay type: ADME, subcellular, S9 fraction; details: read-out: Stability
Procedure, shortened: (§2)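 Compound incubated one hour in liver S9 fraction, with the percentage of parent compound remaining as the readout.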

[16] = system: Measles morbillivirus; experiment: Inhibition of Measles virus RdRp expressed in baby hamster BSR-T7/5 cells by firefly luciferase mini replicon assay; assay type: cell-based
Procedure, shortened: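 BSR-T7/5 cells were transfected with plasmids encoding MeV L, N and P plus a firefly luciferase minigenome reporter, then incubated with a range of inhibitor concentrations or vehicle. Luciferase activity in cell lysates was read 36 h post-transfection relative to vehicle, and dose-response curves were built; three experiments.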

[17] = system: Rattus norvegicus; experiment: Ratio of AUC for ERDRP-00519 to AUC for AS-136a in Sprague-Dawley rat at 10 to 50 mg/kg; assay type: ADME, organism-based; set-up: dose 10-50 mg/kg; details: in vivo
[18] = AUC (0 to t) in Sprague-Dawley rat at 50 mg/kg, po; assay type: ADME, organism-based; set-up: dose 50 mg/kg, route oral; details: plasma; procedure, shortened: as §1
[19] = AUC (0 to infinity) in Sprague-Dawley rat at 50 mg/kg, po; assay type: ADME, organism-based; set-up: time infinity, dose 50 mg/kg, route oral; details: plasma; procedure, shortened: as §1
[20] = Half life in Sprague-Dawley rat at 10 mg/kg, po; assay type: ADME, organism-based; set-up: dose 10 mg/kg, route oral; details: in vivo; procedure, shortened: as §1
[21] = Metabolic stability of the compound in mouse liver S9 fractions assessed as compound remaining after 1 hr; assay type: ADME, subcellular, S9 fraction; details: read-out: Stability; procedure, shortened: as §2

Row | Structure (SMILES) | EC50 [1] [µM] | solubility kinetic [2] [µg/mL] | other results
1 | Cn1nc(C(F)(F)F)cc1C(=O)Nc1ccc(S(=O)(=O)c2ccccc2O)cc1 | 4.5 | 67 (≈ 158 µM) | –
2 | Cn1nc(C(F)(F)F)cc1C(=O)Nc1ccc(S(=O)(=O)c2ccccc2CO)cc1 | 3.5 | 46 (≈ 105 µM) | CC50 [3]: > 75 µM
3 | Cn1nc(C(F)(F)F)cc1C(=O)Nc1ccc(S(=O)(=O)N2CCCC[C@H]2CCN2CCOCC2)cc1 | 2.5 | 60 (≈ 113 µM) | Cmax [4]: 195 ng/mL; CC50 [3]: > 75 µM; half-life [5]: 6.5 h; Ratio [6]: 10; Tmax [7]: 1.1 h; AUC(0-t) [8]: 683 ng·h/mL; Tmax [9]: 1.5 h; Cmax [10]: 823 ng/mL; F [11]: 39%; AUC(0-inf) [12]: 818 ng·h/mL; Ratio [13]: 2.6; EC50 [14]: 0.06 µM; remaining at 1 h [15]: 24%; inhibition [16]: Dose-dependent effect; Ratio [17]: 10; AUC(0-t) [18]: 3520 ng·h/mL; AUC(0-inf) [19]: 7860 ng·h/mL; half-life [20]: 2.2 h
4 | Cn1nc(C(F)(F)F)cc1C(=O)Nc1ccc(S(=O)(=O)c2ccccc2CN2CCOCC2)cc1 | > 75 | – | –
5 | Cn1nc(C(F)(F)F)cc1C(=O)Nc1ccc(S(=O)(=O)N2CCCCC2CN2CCOCC2)cc1 (configuration not stated) | 9.3 | – | –
6 | CC(=O)Oc1ccccc1S(=O)(=O)c1ccc(NC(=O)c2cc(C(F)(F)F)nn2C)cc1 | 4.5 | – | –
7 | CCOC(=O)COCC1CCCCN1S(=O)(=O)c1ccc(NC(=O)c2cc(C(F)(F)F)nn2C)cc1 (configuration not stated) | 25 | – | –
8 | COCOCC1CCCN(S(=O)(=O)c2ccc(NC(=O)c3cc(C(F)(F)F)nn3C)cc2)C1 (configuration not stated) | 3.8 | – | –
9 | C=Cc1ccccc1S(=O)(=O)c1ccc(NC(=O)c2cc(C(F)(F)F)nn2C)cc1 | > 50 | – | –
10 | CC(=O)NCC1CCCCN1S(=O)(=O)c1ccc(NC(=O)c2cc(C(F)(F)F)nn2C)cc1 (configuration not stated) | 14 | – | –
11 | CCOC(=O)CCC1CCCCN1S(=O)(=O)c1ccc(NC(=O)c2cc(C(F)(F)F)nn2C)cc1 (configuration not stated) | 6.7 | – | –
12 | CCOC(=O)/C=C/C1CCCCN1S(=O)(=O)c1ccc(NC(=O)c2cc(C(F)(F)F)nn2C)cc1 (configuration not stated) | 6.8 | – | –
13 | COCOCC1CCN(S(=O)(=O)c2ccc(NC(=O)c3cc(C(F)(F)F)nn3C)cc2)CC1 | 16 | – | –
14 | Cn1nc(C(F)(F)F)cc1C(=O)Nc1ccc(S(=O)(=O)N2CCCCC2CN)cc1 (configuration not stated) | 55 | – | –
15 | Cn1nc(C(F)(F)F)cc1C(=O)Nc1ccc(S(=O)(=O)N2CCCCC2CCN2CCOCC2)cc1 (configuration not stated) | 4.6 | 55 (≈ 104 µM) | –
16 | Cn1nc(C(F)(F)F)cc1C(=O)Nc1ccc(S(=O)(=O)N2CCCCC2/C=C/CO)cc1 (configuration not stated) | 3.7 | – | –
17 | Cn1nc(C(F)(F)F)cc1C(=O)Nc1ccc(S(=O)(=O)N2CCCC[C@@H]2CCO)cc1 | 8.3 | – | –
18 | Cn1nc(C(F)(F)F)cc1C(=O)Nc1ccc(S(=O)(=O)N2CCCCC2COCCO)cc1 (configuration not stated) | 8.3 | – | –
19 | CN(C)CC1CCCCN1S(=O)(=O)c1ccc(NC(=O)c2cc(C(F)(F)F)nn2C)cc1 (configuration not stated) | > 150 | – | –

The next lines start with results.

Row | EC50 [1] [µM] | solubility kinetic [2] [µg/mL] | Structure (SMILES) | other results
20 | 2.8 | 61 (≈ 137 µM) | Cn1nc(C(F)(F)F)cc1C(=O)Nc1ccc(S(=O)(=O)N2CCCCC2CO)cc1 (configuration not stated) | CC50 [3]: > 75 µM
21 | 2 | < 15 | Cn1nc(C(F)(F)F)cc1C(=O)Nc1ccc(S(=O)(=O)N2CCCCC2)cc1 | CC50 [3]: > 75 µM; Ratio [13]: 1.1; remaining at 1 h [21]: 79%; remaining at 1 h [15]: 69%; inhibition [16]: Dose-dependent effect
22 | 3.1 | < 15 | COc1ccccc1S(=O)(=O)c1ccc(NC(=O)c2cc(C(F)(F)F)nn2C)cc1 | CC50 [3]: > 75 µM
23 | 1.5 | – | Cn1nc(C(F)(F)F)cc1C(=O)Nc1ccc(S(=O)(=O)N2CCCCC2CN=[N+]=[N-])cc1 (configuration not stated) | –
24 | 1.5 | – | COCOCC1CCCCN1S(=O)(=O)c1ccc(NC(=O)c2cc(C(F)(F)F)nn2C)cc1 (configuration not stated) | –
25 | 3.1 | – | Cn1nc(C(F)(F)F)cc1C(=O)Nc1ccc(S(=O)(=O)N2CCCC[C@H]2CCO)cc1 | –
26 | 2.7 | 62 (≈ 135 µM) | Cn1nc(C(F)(F)F)cc1C(=O)Nc1ccc(S(=O)(=O)N2CCCCC2CCO)cc1 (configuration not stated) | CC50 [3]: > 75 µM; EC50 [14]: 0.1 µM
27 | 2.8 | 22 (≈ 53.7 µM) | Cn1nc(C(F)(F)F)cc1C(=O)Nc1ccc(S(=O)(=O)c2ccccc2)cc1 | CC50 [3]: > 75 µM; EC50 [14]: 0.09 µM
28 | 2.7 | – | Cn1nc(C(F)(F)F)cc1C(=O)Nc1ccc(S(=O)(=O)N2CCCCC2CCCO)cc1 (configuration not stated) | –
